Source: PubChem BioAssay (The Scripps Research Institute Molecular Screening Center)
TAAR1 antag: human TAAR1 antagonism; 1.5% of 360,000 active; inhibition, % at 3 µM; CHO RD-HGA16 TAAR1, Fluo-8 calcium fluorescence, antagonist; AID 624466;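 active = inhibition above a per-plate cutoff, the mean inhibition of test compounds on that plate plus 3 SD, cut at about 49% in these data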;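 also: 0% = DMSO plus EC80 beta-PEA response and 100% = DMSO alone without agonist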
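Material: CHO RD-HGA16 cells bearing hTAAR1; compound dosing: one-point dosing, 3 µM nominal final; schedule: dye loading 75 min at 37 °C, then 30 min room temperature; measured by: calcium fluorescence with Fluo-8; control set: vehicle and agonist controls; replication: n of 1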
OX1R antag-1: blocks the human orexin 1 receptor. inhibition, % at 6.6 µM. O43613. 1.8% of 330,000 active. OX1R-expressing cells, FRET antagonist read-out; in the data active = inhibition mostly above about 38%, no sharp cut-off; inactive = mostly below about 40%;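 also: 0% = agonist challenge alone and 100% = reference antagonist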
Target sequence (O43613 whole entry, looked up): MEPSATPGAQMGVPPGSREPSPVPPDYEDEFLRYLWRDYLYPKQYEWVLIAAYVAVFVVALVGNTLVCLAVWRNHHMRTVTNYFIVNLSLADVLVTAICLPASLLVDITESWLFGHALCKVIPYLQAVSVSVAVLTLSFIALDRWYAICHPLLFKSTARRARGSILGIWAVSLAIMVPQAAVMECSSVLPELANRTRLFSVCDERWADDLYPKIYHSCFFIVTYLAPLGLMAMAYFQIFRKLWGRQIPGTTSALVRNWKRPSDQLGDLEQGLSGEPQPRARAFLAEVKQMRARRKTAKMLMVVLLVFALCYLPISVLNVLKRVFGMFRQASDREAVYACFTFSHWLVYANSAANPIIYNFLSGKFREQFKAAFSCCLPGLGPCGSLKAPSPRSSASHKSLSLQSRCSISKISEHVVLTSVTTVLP
GPR7 antag: antagonists of human GPR7 (neuropeptides B/W receptor 1) | GPR7-expressing cells, fluorescence antagonist assay | AID 1861 | P48145 | 1.1% of 290,000 active | inhibition, % at 4.4 µM; in the data active = inhibition above about 16%, passing the limit was not always enough;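 also: cells stimulated with the agonist NPW; 0% = agonist with vehicle and 100% = vehicle without agonist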
TAAR1 agonist: human TAAR1 agonism. AID 624467. 0.99% of 360,000 active. CHO RD-HGA16 TAAR1, Fluo-8 calcium fluorescence; vehicle wells 0%, saturating PEA agonist 100%. activation, % at 3 µM;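 active = activation above the mean activation of all test compounds in the run plus 3 SD, cut at about 38% in these data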
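Test system: RD-HGA16 (CHO) cells co-expressing Gα16 and hTAAR1 / Benchmarks: DMSO vehicle as 0%, PEA at EC100 as 100% / Repeats: no replicates (n 1) / Measure: % activation from peak over basal fluorescence ratio, DMSO-to-PEA scaled / Timing: 17-24 h plating, Fluo-8 75 min 37 °C, 30 min RT / Technique: kinetic Fluo-8 calcium fluorescence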
CHO parental Ca: signal in parental CHO cells, OX1R antagonist counter-screen. parental CHO-K1, ATP-induced calcium, Fluo-8 fluorescence. 0.63% of 330,000 active. AID 463079. inhibition, % at 5.6 µM;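 active = inhibition above that plate's mean sample inhibition plus 3 SD, cut at about 26% in these data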;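 also: 0% = ATP-challenged DMSO wells and 100% = DMSO wells without ATP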
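Material – parental CHO cells · Reagent – ATP stimulus · Compound – single nominal dose of 5.6 µM per compound · Detection – Fluo-8 fluorescence · Read-out basis – percent inhibition of calcium signal · Controls – ATP-challenged DMSO wells low, unchallenged DMSO wells high · Repeats – no replicates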
OX1R antag-2: blocks the human orexin 1 receptor | 0.43% of 330,000 active | CHO/OX1R cells, Fluo-8 calcium fluorescence, orexin A | O43613 | inhibition, % at 5 µM | AID 434989;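 active = inhibition above its plate's threshold, mean inhibition of all tested compounds on the plate plus 3 SD, cut at about 37% in these data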;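 also: 0% = orexin A challenge wells and 100% = SB-334867-A antagonist wells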
The depositor's hits bear a star. Rows were chosen to be rich in hits. Some 4.6% of all compounds tested hit in one or more screens of this group.

What do the screens show for `Cc1cc(C)c(NC(=O)CNC(=O)COC(=O)C2CCN(c3ccc(C(F)(F)F)cn3)CC2)c(C)c1`?
TAAR1 antag: -25; OX1R antag-1: -8; GPR7 antag: -15; TAAR1 agonist: 4; CHO parental Ca: -23; OX1R antag-2: -26

How did CCC(CC)NC(=O)Cc1ccc(S(=O)(=O)N2CCOCC2)s1 do in these assays?
TAAR1 antag: 8; OX1R antag-1: 1; GPR7 antag: -10; TAAR1 agonist: 7; CHO parental Ca: -10; OX1R antag-2: -12

What do the screens show for `O=C1Nc2ccc(S(=O)(=O)N3CCCC3C(=O)O)c3cccc1c23` (configuration not stated)?
TAAR1 antag: -18; OX1R antag-1: 38*; GPR7 antag: -4; TAAR1 agonist: 1; CHO parental Ca: -9; OX1R antag-2: -10

Results for O=C(O)c1ccccc1Nc1ccc([N+](=O)[O-])cc1 ?
TAAR1 antag: 4; OX1R antag-1: 10; GPR7 antag: -2; TAAR1 agonist: -2; CHO parental Ca: -10; OX1R antag-2: 1

Results for Cc1nc(Cl)c(C(=O)NCc2ccccc2)c(C)c1Cl ?
TAAR1 antag: -16; OX1R antag-1: 15; GPR7 antag: -18; TAAR1 agonist: 2; CHO parental Ca: -13; OX1R antag-2: -19

Results for Cc1cc(Cl)ccc1NC(=O)CN1CCC(C(O)(c2ccccc2)c2ccccc2)CC1 ?
TAAR1 antag: 15; OX1R antag-1: 1; GPR7 antag: -1; TAAR1 agonist: 56*; CHO parental Ca: -21; OX1R antag-2: -21

What do the screens show for `CCOC(=O)C1CCCN(C(=S)Nc2ccc(S(=O)(=O)N3CCOCC3)cc2)C1` (configuration not stated)?
TAAR1 antag: 33; OX1R antag-1: 3; TAAR1 agonist: 46*; CHO parental Ca: 0; OX1R antag-2: -9

What do the screens show for `COC(=O)C1CCN(c2ccc([N+](=O)[O-])cc2[N+](=O)[O-])CC1`?
TAAR1 antag: 35; OX1R antag-1: 35; GPR7 antag: -2; TAAR1 agonist: 4; CHO parental Ca: -16; OX1R antag-2: -5

How did Cc1ccccc1N(CC(=O)NC1CCCCC1)C(=O)CNC(=O)c1cccs1 do in these assays?
TAAR1 antag: 7; OX1R antag-1: 16; GPR7 antag: -4; TAAR1 agonist: -2; CHO parental Ca: -21; OX1R antag-2: -30

What do the screens show for `Cc1ccccc1OCC(=O)N(Cc1nc(-c2ccccc2)no1)C(C)C`?
TAAR1 antag: 3; OX1R antag-1: 62*; GPR7 antag: -7; TAAR1 agonist: 2; CHO parental Ca: 25; OX1R antag-2: 5

Results for CC1(c2ccccc2)NC(=O)N(CC(=O)NNC(=O)c2ccccc2F)C1=O (configuration not stated) ?
TAAR1 antag: 3; TAAR1 agonist: 0

How did CCc1ccc(OCC(=O)Nc2ccc(-c3cc4ccccc4oc3=O)c(OC)c2)cc1 do in these assays?
TAAR1 antag: 15; OX1R antag-1: 28; GPR7 antag: -7; TAAR1 agonist: 1; CHO parental Ca: 40*; OX1R antag-2: 10

Results for O=C(COC(=O)C1CC2CCCC(C1)C2=O)NNC(=O)c1ccc([N+](=O)[O-])cc1 (configuration not stated) ?
TAAR1 antag: -16; OX1R antag-1: 69*; TAAR1 agonist: 0; CHO parental Ca: 0; OX1R antag-2: -15

How did O=C(NCCN1CCc2ccccc2C1)C1CCN(S(=O)(=O)N2CCC3(CC2)OCCO3)CC1 do in these assays?
TAAR1 antag: -9; OX1R antag-1: 31; GPR7 antag: -8; TAAR1 agonist: 16; CHO parental Ca: -11; OX1R antag-2: -15

Results for CCc1ccc(C(C)NC(=O)Cn2cnc3c(=O)n(C)c(=O)n(C)c32)cc1 (configuration not stated) ?
TAAR1 antag: 1; OX1R antag-1: 2; GPR7 antag: -5; TAAR1 agonist: 38*; CHO parental Ca: -11; OX1R antag-2: -15

What do the screens show for `Cc1ccc(S(=O)(=O)Nc2ccccc2C(=O)Nc2nc(-c3ccc(F)cc3)cs2)cc1`?
TAAR1 antag: 75*; OX1R antag-1: 67*; GPR7 antag: 18; TAAR1 agonist: 4; CHO parental Ca: 26; OX1R antag-2: 52*

How did COc1ccc(CNC(=O)c2ccc3ccccc3n2)cc1OC do in these assays?
TAAR1 antag: 8; OX1R antag-1: 52*; GPR7 antag: 15; TAAR1 agonist: 4; CHO parental Ca: 45*; OX1R antag-2: 9

Results for CCCCCN(C(=O)CCC(=O)OCC(=O)NCCc1ccccc1)c1c(N)n(CCCC)c(=O)[nH]c1=O ?
TAAR1 antag: -20; TAAR1 agonist: 1

What do the screens show for `O=S1(=O)N=C(Nc2nc3c(s2)CCCC3)c2ccccc21`?
TAAR1 antag: -8; OX1R antag-1: 44; GPR7 antag: 3; TAAR1 agonist: 13; CHO parental Ca: -5; OX1R antag-2: -6

How did O=S(=O)(NCC1CCCO1)c1ccc(-c2ccc(S(=O)(=O)NCC3CCCO3)cc2)cc1 (configuration not stated) do in these assays?
TAAR1 antag: 16; OX1R antag-1: 21; GPR7 antag: 3; TAAR1 agonist: 9; CHO parental Ca: 41*; OX1R antag-2: 40*

What do the screens show for `O=C(O)CCCC(=O)Nc1nc(-c2ccccc2)cs1`?
TAAR1 antag: 4; OX1R antag-1: 4; GPR7 antag: -9; TAAR1 agonist: 12; CHO parental Ca: 0; OX1R antag-2: -7

Results for CC1(C)CC(N=C2C([N+](=O)[O-])=CC=C3C2=NC2(CCCCC2)N3O)CC(C)(C)N1 ?
TAAR1 antag: -11; OX1R antag-1: 74*; GPR7 antag: 0; TAAR1 agonist: 3; CHO parental Ca: 8; OX1R antag-2: -2

What do the screens show for `O=C(O)C1CCCCN1S(=O)(=O)c1cccc2nsnc12` (configuration not stated)?
OX1R antag-1: 23; GPR7 antag: -10; CHO parental Ca: 2; OX1R antag-2: -6

What do the screens show for `CCOC(=O)c1c(CN(C)C)n(C)c2c(O)c(N=NC(N)=O)c3ccc(Br)cc3c12`?
TAAR1 antag: -2; OX1R antag-1: 1; GPR7 antag: -17; TAAR1 agonist: 2; CHO parental Ca: -16; OX1R antag-2: -29

How did COc1ccc(CN2C(=O)c3cccnc3C2Nc2cc(Cl)c(OC)cc2OC)cc1 (configuration not stated) do in these assays?
TAAR1 antag: 7; OX1R antag-1: 23; GPR7 antag: -4; TAAR1 agonist: 2; CHO parental Ca: -13; OX1R antag-2: -8

What do the screens show for `CCn1c(CSc2nc3ccccc3s2)nc2ccccc21`?
TAAR1 antag: 38; OX1R antag-1: 100*; GPR7 antag: -5; TAAR1 agonist: 20; CHO parental Ca: 55*; OX1R antag-2: 79*

How did O=C(c1nn2c(C(F)(F)F)cc(-c3ccccc3)nc2c1Cl)N1CCOCC1 do in these assays?
TAAR1 antag: -18; OX1R antag-1: 7; GPR7 antag: -8; TAAR1 agonist: 2; CHO parental Ca: -14; OX1R antag-2: -29

What do the screens show for `CCN(CC)C(=O)C1=C(C)N(CCC2=CCCCC2)C(=O)C(CC(=O)NCC2CCCCC2)C1` (configuration not stated)?
TAAR1 antag: 5; TAAR1 agonist: -3

Results for COCCCNC(=O)c1ccc2c(=O)n(CC3CCCO3)c(=S)[nH]c2c1 (configuration not stated) ?
TAAR1 antag: -9; OX1R antag-1: 12; GPR7 antag: 2; TAAR1 agonist: 1; CHO parental Ca: -1; OX1R antag-2: -26
